Source: ChEMBL document CHEMBL4033790, “Design and Synthesis of Novel Deuterated Ligands Functionally Selective for the γ-Aminobutyric Acid Type A Receptor (GABAAR) α6 Subtype with Improved Metabolic Stability and Enhanced Bioavailability” (J Med Chem, 2018)
In brackets after ≈: the same amount, converted by molar mass. Activity calls are given as the source filed them. The calls are words filed in the database; no cut-off is given here.

How the values were obtained:
[1] = Solubility of the compound in 0.01M HCl at pH 2 after 2 hrs by LC-MS analysis; type: physicochemical; details: buffer, pH 2, 2 h
Summary of the method: (§1)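 10 mg compound dissolved in 2 mL DMAC; 10 μL of this added to 2 mL DI water (pH 7, sonicated) or 2 mL 0.01 M aq HCl (pH 2), held 2 h at 37 °C. Filtered through 0.45 micron filter, then quantified by LC-MS in SIM mode against calibration curves of standards in DMAC (n = 5); n=3.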

[2] = Aqueous solubility of the compound in DI water at pH 7 after 2 hrs by LC-MS analysis; type: physicochemical; details: buffer, pH 7, 2 h; summary of the method: as §1
Liver [3] = test: Half life in human liver microsomes at 10 uM by LC-MS/MS analysis; type: ADME, microsome
Summary of the method: (§2)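 Compound at 10 μM final was preincubated 5 min at 37 °C with NADPH regenerating system in phosphate buffer, pH 7.4. Human or mouse liver microsomes (0.5 mg/mL protein) were added to start the reaction. Samples were taken at 0 (no microsomes) and 10–60 min and measured by LC-MS/MS against an internal standard. Half-life = 0.693/k, with k the slope of ln peak-area ratio versus time. Three experiments, each in duplicate.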

Liver [4] = test: Half life in mouse liver microsomes at 10 uM by LC-MS/MS analysis; type: ADME, microsome; summary of the method: as §2
[5] = biological target: Delta-type opioid receptor (Homo sapiens) (UniProt P41143); test: Displacement of [3H]-DADLE from human recombinant DOR expressed in HEK293 cells at 10 uM after 60 to 90 mins by scintillation counting; type: cell-based; details: tested as the 2H-labelled form
Summary of the method: (§3)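 Primary single-concentration radioligand displacement screen run by the NIMH Psychoactive Drug Screening Program across a 46-target panel that includes hERG. The read-out is percent inhibition of specific radioligand binding. Any compound displacing more than 50% of radioligand went on to secondary binding assays to determine Ki.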

Mus musculus = test: Neurotoxicity in Swiss Webster mouse assessed as induction of motor impairment at 40 mg/kg administered via oral gavage measured after 10 to 60 mins by rotarod method; type: toxicity, organism-based; details: in vivo
Summary of the method: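 Female mice were given a single oral gavage dose of 40 mg/kg, either in 50% PBS/40% propylene glycol/10% DMSO or, for poorly soluble compounds, in 2% polyethylene glycol plus 2.5% hydroxymethyl cellulose. Rotarod performance was tested 10, 30 and 60 min after dosing, with diazepam 5 mg/kg as positive control.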

[6] = Metabolic stability in mouse liver microsomes assessed as parent compound remaining at 10 uM after 60 mins by LC-MS analysis; type: ADME, microsome; details: read-out: Stability
Summary of the method: (§4)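 The 60 min samples of the microsomal incubation (10 μM compound, human or mouse liver microsomes at 0.5 mg/mL, NADPH regenerating system, 37 °C) were analysed by LC-MS. Detection used SIM mode with dual ESI/APCI ionization, calibrated to the retention times and masses of the parent and its O-demethylated metabolites. Peak intensities were measured.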

[7] = Metabolic stability in human liver microsomes assessed as parent compound remaining at 10 uM after 60 mins by LC-MS analysis; type: ADME, microsome; details: read-out: Stability; summary of the method: as §4
Rattus norvegicus = species: Rattus norvegicus; test: Displacement of [3H]-flunitrazepam from rat brain GABA-A receptor benzodiazepine site […] at 10 uM after 60 to 90 mins by scintillation counting; details: tested as the 2H-labelled form
[8] = biological target: GABA-A receptor; alpha-5/beta-3/gamma-2 (Homo sapiens) (UniProt P18507+P28472+P31644); test: Positive allosteric modulation of GABA-A receptor alpha5beta3gamma2 (unknown origin) expressed in Xenopus laevis oocytes assessed as potentiation of EC3 GABA induced currents up to 100 uM at -60 mV holding potential by electrophysiological method relative to GABA; type: cell-based; details: tested as the 2H-labelled form
Summary of the method: (§5)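 Stage 5–6 defolliculated Xenopus oocytes were injected with 2.5 ng total mRNA per oocyte: α1, α2, α3 or α5 with β3 and γ2 at 1:1:5, and α4 or α6 with β3 and γ2 at 3:1:5. Oocytes were kept ≥36 h at 18 °C in NDE medium before recording. Compounds were co-applied with GABA titrated to EC3-5 for each oocyte. Curves were fitted with the Hill equation; mean ± SEM from ≥3 oocytes across two batches.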

[9] = biological target: GABA-A receptor; alpha-1/beta-3/gamma-2 (Homo sapiens) (UniProt P14867+P18507+P28472); test: Positive allosteric modulation of GABA-A receptor alpha1beta3gamma2 (unknown origin) expressed in Xenopus laevis oocytes assessed as potentiation of EC3 GABA induced currents up to 100 uM at -60 mV holding potential by electrophysiological method relative to GABA; type: cell-based; details: tested as the 2H-labelled form; summary of the method: as §5
[10] = biological target: GABA-A receptor; alpha-6/beta-3/gamma-2 (Homo sapiens) (UniProt P18507+P28472+Q16445); test: Positive allosteric modulation of GABA-A receptor alpha6beta3gamma2 (unknown origin) expressed in Xenopus laevis oocytes assessed as potentiation of EC3 GABA induced currents up to 10 uM at -60 mV holding potential by electrophysiological method; type: cell-based; details: tested as the 2H-labelled form; summary of the method: as §5
[11] = biological target: GABA-A receptor; alpha-3/beta-3/gamma-2 (Homo sapiens) (UniProt P18507+P28472+P34903); test: Positive allosteric modulation of GABA-A receptor alpha3beta3gamma2 (unknown origin) expressed in Xenopus laevis oocytes assessed as potentiation of EC3 GABA induced currents up to 100 uM at -60 mV holding potential by electrophysiological method relative to GABA; type: cell-based; details: tested as the 2H-labelled form; summary of the method: as §5
[12] = biological target: GABA A receptor alpha-4/beta-3/gamma-2 (Homo sapiens) (UniProt P18507+P28472+P48169); test: Positive allosteric modulation of GABA-A receptor alpha4beta3gamma2 (unknown origin) expressed in Xenopus laevis oocytes assessed as potentiation of EC3 GABA induced currents up to 100 uM at -60 mV holding potential by electrophysiological method relative to GABA; type: cell-based; details: tested as the 2H-labelled form; summary of the method: as §5
[13] = biological target: GABA-A receptor; alpha-2/beta-3/gamma-2 (Homo sapiens) (UniProt P18507+P28472+P47869); test: Positive allosteric modulation of GABA-A receptor alpha2beta3gamma2 (unknown origin) expressed in Xenopus laevis oocytes assessed as potentiation of EC3 GABA induced currents up to 100 uM at -60 mV holding potential by electrophysiological method relative to GABA; type: cell-based; details: tested as the 2H-labelled form; summary of the method: as §5
[14] = biological target: Muscarinic acetylcholine receptor M4 (Homo sapiens) (UniProt P08173); test: Displacement of [3H]-QNB from human recombinant M4 receptor expressed in HEK293 cells at 10 uM after 60 to 90 mins by scintillation counting; type: cell-based; summary of the method: as §3
[15] = biological target: Voltage-gated inwardly rectifying potassium channel KCNH2 (Homo sapiens, UniProt Q12809); test: Displacement of [3H]-dofetilide from human ERG expressed in HEK cell membranes at >10 uM after 60 to 90 mins by scintillation counting
[16] = Drug level in mouse liver microsomes treated with 7-Bromo-2-(4-methoxy-d3-phenyl)-2,5-dihydro-3H-pyrazolo[4,3-c]quinolin-3-one after 60 mins by LC-MS analysis; type: ADME; details: 1 h
[17] = Drug level in human liver microsomes treated with 7-Bromo-2-(4-methoxy-d3-phenyl)-2,5-dihydro-3H-pyrazolo[4,3-c]quinolin-3-one after 60 mins by LC-MS analysis; type: ADME; details: 1 h
Brain [18] = test: AUC (0 to 12 hrs) in Wistar rat brain at 10 mg/kg, ip administered as single dose by HPLC-MS/MS analysis; type: ADME, organism-based; design: dose 10 mg/kg, time < 12 hr, route intraperitoneal; details: in vivo
[19] = Tmax in Wistar rat brain at 10 mg/kg, ip administered as single dose by HPLC-MS/MS analysis; type: ADME, organism-based
Summary of the method: (§6)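 Male Wistar rats (250–350 g) received a single i.p. dose of 10 mg/kg as a 5 mg/ml suspension in 85% water, 14% propylene glycol and 1% Tween 80. Three rats per time point were sacrificed at 5, 20, 60, 180 and 720 min for plasma and brain. Samples were cleaned up by solid-phase extraction and quantified by HPLC-MS/MS.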

[20] = Terminal elimination half-life in Wistar rat plasma at 10 mg/kg, ip administered as single dose by HPLC-MS/MS analysis; type: ADME, organism-based; details: read-out: beta t1/2 (converted); summary of the method: as §6
Brain [21] = test: Fraction unbound in Wistar rat brain at 10 mg/kg, ip administered as single dose measured at 5 to 720 mins post dose by HPLC-MS/MS analysis; type: ADME, organism-based; details: in vivo
Summary of the method: (§7)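 Free fraction in rat plasma and brain tissue was measured in vitro by rapid equilibrium dialysis. Exposure came from male Wistar rats (250-350 g) given a single 10 mg/kg IP dose, as a 5 mg/ml suspension in 85% water, 14% propylene glycol and 1% Tween 80. Three rats per time point (5–720 min); brain analysed by HPLC-MS/MS after solid-phase extraction.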

[22] = Tmax in Wistar rat plasma at 10 mg/kg, ip administered as single dose by HPLC-MS/MS analysis; type: ADME, organism-based; summary of the method: as §6
HepG2 = test: Cytotoxicity against human HepG2 cells assessed as reduction in cell viability up to 400 uM after 48 hrs by CellTiter-Glo assay; type: cell-based; details: hepg2, 48 h
Summary of the method: (§8)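 HEK293T and HepG2 cells grown in high-glucose DMEM with non-essential amino acids, 10 mM HEPES, penicillin/streptomycin and 10% heat-inactivated FBS. Cells were harvested with trypsin and plated; compound was pin-transferred 3 h later. Incubation was 48 h, then CellTiter-Glo luminescence was read. Controls were DMSO (negative) and a cytotoxic aminoketone (positive). Quadruplicates, three independent runs, normalized to controls, nonlinear regression.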

Brain [23] = test: Unbound AUC in Wistar rat brain at 10 mg/kg, ip administered as single dose measured at 5 to 720 mins post dose by HPLC-MS/MS analysis; type: ADME, organism-based; details: in vivo; summary of the method: as §7
[24] = Ratio of brain AUC (0 to t) to plasma AUC (0 to t), Kp of the compound in Wistar rat at 10 mg/kg, ip administered as single dose by HPLC-MS/MS analysis; type: ADME, organism-based
[25] = AUC (0 to 12 hrs) in Wistar rat plasma at 10 mg/kg, ip administered as single dose by HPLC-MS/MS analysis; type: ADME, organism-based; design: time < 12 hr, dose 10 mg/kg, route intraperitoneal
[26] = Terminal elimination half-life in Wistar rat brain at 10 mg/kg, ip administered as single dose by HPLC-MS/MS analysis; type: ADME, organism-based; details: read-out: beta t1/2 (converted); summary of the method: as §6
[27] = Cmax in Wistar rat plasma at 10 mg/kg, ip administered as single dose measured at 5 to 720 mins post dose by HPLC-MS/MS analysis; type: ADME, organism-based; design: dose 10 mg/kg, route intraperitoneal
Summary of the method: (§9)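 Male Wistar rats (250-350 g) given a single 10 mg/kg i.p. dose of a 5 mg/ml suspension in 85% distilled water, 14% propylene glycol, 1% Tween 80. Three rats per time point (5, 20, 60, 180, 720 min). Blood and brain were collected after sacrifice. Drug was recovered by solid phase extraction and quantified by HPLC-MS/MS.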

[28] = Cmax in Wistar rat brain at 10 mg/kg, ip administered as single dose measured at 5 to 720 mins post dose by HPLC-MS/MS analysis; type: ADME, organism-based; design: dose 10 mg/kg, route intraperitoneal; summary of the method: as §9
HEK-293T = test: Cytotoxicity against HEK293T cells assessed as reduction in cell viability up to 400 uM after 48 hrs by CellTiter-Glo assay; type: cell-based; details: human; summary of the method: as §8

Voltage-gated inwardly rectifying potassium channel KCNH2, sequence (Q12809 whole entry): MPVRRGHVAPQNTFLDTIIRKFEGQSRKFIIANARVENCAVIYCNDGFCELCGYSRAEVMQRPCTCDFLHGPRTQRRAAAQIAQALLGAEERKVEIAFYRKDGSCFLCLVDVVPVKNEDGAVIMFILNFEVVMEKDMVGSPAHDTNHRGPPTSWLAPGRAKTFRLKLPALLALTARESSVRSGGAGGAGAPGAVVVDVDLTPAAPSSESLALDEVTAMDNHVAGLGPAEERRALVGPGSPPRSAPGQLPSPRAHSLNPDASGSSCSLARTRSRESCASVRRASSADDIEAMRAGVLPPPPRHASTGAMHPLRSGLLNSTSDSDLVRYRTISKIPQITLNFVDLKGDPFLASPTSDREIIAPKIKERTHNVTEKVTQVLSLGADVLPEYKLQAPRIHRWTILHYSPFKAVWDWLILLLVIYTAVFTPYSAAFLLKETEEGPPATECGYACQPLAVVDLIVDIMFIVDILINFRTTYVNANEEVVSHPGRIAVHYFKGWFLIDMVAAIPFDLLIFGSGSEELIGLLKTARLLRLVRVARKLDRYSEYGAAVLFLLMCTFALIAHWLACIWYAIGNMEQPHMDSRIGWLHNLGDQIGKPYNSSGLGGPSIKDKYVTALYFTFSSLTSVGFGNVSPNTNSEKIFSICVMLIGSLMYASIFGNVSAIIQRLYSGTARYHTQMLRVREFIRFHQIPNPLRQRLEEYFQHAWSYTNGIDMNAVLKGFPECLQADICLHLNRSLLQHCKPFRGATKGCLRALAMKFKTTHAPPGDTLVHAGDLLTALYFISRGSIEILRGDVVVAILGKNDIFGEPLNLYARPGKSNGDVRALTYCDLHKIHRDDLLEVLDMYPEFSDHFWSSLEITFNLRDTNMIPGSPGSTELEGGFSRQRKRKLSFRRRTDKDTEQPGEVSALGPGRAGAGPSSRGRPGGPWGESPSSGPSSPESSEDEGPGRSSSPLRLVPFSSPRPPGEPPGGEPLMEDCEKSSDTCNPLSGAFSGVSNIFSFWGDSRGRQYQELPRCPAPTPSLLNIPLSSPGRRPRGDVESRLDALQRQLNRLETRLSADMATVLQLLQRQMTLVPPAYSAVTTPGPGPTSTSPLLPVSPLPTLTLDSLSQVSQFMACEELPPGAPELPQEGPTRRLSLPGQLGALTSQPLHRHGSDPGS
Muscarinic acetylcholine receptor M4 (Homo sapiens), sequence (P08173 whole entry): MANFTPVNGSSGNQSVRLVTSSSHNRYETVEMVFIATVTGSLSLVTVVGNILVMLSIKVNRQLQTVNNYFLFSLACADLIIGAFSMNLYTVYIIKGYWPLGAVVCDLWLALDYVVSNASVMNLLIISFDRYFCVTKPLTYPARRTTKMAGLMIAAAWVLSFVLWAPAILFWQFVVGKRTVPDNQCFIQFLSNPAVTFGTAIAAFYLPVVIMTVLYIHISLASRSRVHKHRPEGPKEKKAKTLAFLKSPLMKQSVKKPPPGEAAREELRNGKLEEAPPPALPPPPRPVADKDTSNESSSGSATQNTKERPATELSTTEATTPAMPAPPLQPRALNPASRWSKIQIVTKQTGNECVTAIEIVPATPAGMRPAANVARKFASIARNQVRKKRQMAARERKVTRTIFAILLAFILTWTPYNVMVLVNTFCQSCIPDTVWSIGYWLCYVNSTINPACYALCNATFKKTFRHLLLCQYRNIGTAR
Delta-type opioid receptor (Homo sapiens), sequence (P41143 whole entry): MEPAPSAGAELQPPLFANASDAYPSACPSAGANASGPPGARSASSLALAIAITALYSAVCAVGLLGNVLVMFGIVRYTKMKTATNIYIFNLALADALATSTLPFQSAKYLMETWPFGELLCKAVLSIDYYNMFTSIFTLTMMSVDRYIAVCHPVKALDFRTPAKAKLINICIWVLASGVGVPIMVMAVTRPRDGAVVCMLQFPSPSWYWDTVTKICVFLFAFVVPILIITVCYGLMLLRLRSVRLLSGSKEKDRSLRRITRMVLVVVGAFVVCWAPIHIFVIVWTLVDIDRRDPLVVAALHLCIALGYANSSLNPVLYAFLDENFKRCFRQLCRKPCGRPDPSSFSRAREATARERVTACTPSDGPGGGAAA

COc1ccc(-n2nc3c4cc(Cl)ccc4[nH]cc-3c2=O)cc1
solubility [1]: 8.5 µM (≈ 2.77 µg/mL)
solubility [2]: 6.4 µM (≈ 2.08 µg/mL)
t1/2 (Liver [3]): 2.3 h
t1/2 (Liver [4]): 1.9 h
inhibition [5]: Active
Activity (Mus musculus): Non-Toxic
remaining at 1 h, 10 µM [6]: 69.2%
remaining at 1 h, 10 µM [7]: 72.5%
inhibition (Rattus norvegicus): Active

COc1ccc2c3nn(-c4ccc(OC)nc4)c(=O)c-3c[nH]c2c1
solubility [1]: 115.4 µM (≈ 37.2 µg/mL)
Activity [8]: inactive
Activity [9]: inactive
Activity [10]: Active
solubility [2]: 67.2 µM (≈ 21.7 µg/mL)
Activity [11]: inactive
Activity [12]: inactive
Activity [13]: inactive
Activity (Mus musculus): Non-Toxic
remaining at 1 h, 10 µM [6]: 74.8%
remaining at 1 h, 10 µM [7]: 92.8%
inhibition [14]: Active
inhibition (INH) [15]: Not Active

O=c1c2c[nH]c3cc(Br)ccc3c-2nn1-c1ccc(O)cc1
Drug metabolism [16]: Metabolite_Detected
Drug metabolism [17]: Metabolite_Detected

[2H]C([2H])([2H])Oc1ccc(-n2nc3c4ccc(OC([2H])([2H])[2H])cc4[nH]cc-3c2=O)cc1
AUC (Brain [18]): 2747.67 ng·h/g
Tmax [19]: 0.78 h
half-life [20]: 2.64 h
Fu (Brain [21]): 0.105
Tmax [22]: 0.55 h
Activity (HepG2): Non-Toxic
fAUC (Brain [23]): 288.78 ng·h/g
Kp [24]: 0.17
AUC(0-t) at 12 h [25]: 16700 ng·h/mL
half-life [26]: 3.52 h
Cmax [27]: 3410 ng/mL
Activity (Mus musculus): Non-Toxic
remaining at 1 h, 10 µM [6]: 93.1%
Cmax [28]: 534 ng/g
Activity (HEK-293T): Non-Toxic
remaining at 1 h, 10 µM [7]: 91.5%
inhibition (INH) [15]: Not Active
